Source: ChEMBL document CHEMBL4406821, “Novel dual inhibitors targeting CDK4 and VEGFR2 synergistically suppressed cancer progression and angiogenesis” (Eur J Med Chem, 2019)
Blank lines part the entries; values can stand above or below the compound they belong to. Active and inactive are the calls of the source. No cut-off for these calls is given here.

Tests used:
[1] = biological target: Calcium/calmodulin-dependent protein kinase type 1G (Homo sapiens) (UniProt Q96NX5); assay: Inhibition of recombinant full length human CAMKIgamma at 1 uM using KKLRRTLSFAEPG as substrate incubated for 40 mins in presence of [gamma-33P]-ATP by scintillation counting method relative to control
Procedure, shortened: (§1)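 Kinase panel profiling at 1 μM performed by Eurofins KinaseProfiler; percent inhibition reported as mean of two independent experiments.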

[2] = Volume of distribution in Sprague-Dawley rat at 10 mg/kg, iv by HPLC-MS analysis; assay type: ADME, organism-based; conditions: in vivo
[3] = tested on: HeLa; assay: Antiproliferative activity against human HeLa cells assessed as reduction in cell viability measured after 72 hrs by CCK8 assay; assay type: functional, cell-based
Procedure, shortened: (§2)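 Cells were seeded at 3×10³ cells/well and exposed to a range of concentrations or vehicle for 72 h. Viability was read by CCK-8 at 450 nm, with DMSO as blank and five replicates per sample. IC50 was calculated from the dose-response.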

[4] = AUC (0 to t) in Sprague-Dawley rat at 10 mg/kg, iv by HPLC-MS analysis; assay type: ADME, organism-based; conditions: in vivo
Procedure, shortened: (§3)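 Rats fitted with jugular vein catheters for serial blood sampling. Compound dissolved in saline with 5% (v/v) DMSO and given as a single 10 mg/kg dose iv or po after an overnight fast, n = 5 per group. Plasma isolated at once and measured by HPLC with tandem MS detection. Parameters derived by noncompartmental fitting.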

[5] = biological target: Tyrosine-protein kinase receptor TYRO3 (Homo sapiens) (UniProt Q06418); assay: Inhibition of recombinant human RSE (451 to end residues) at 1 uM using KVEKIGEGTYGVVYK as substrate incubated for 40 mins in presence of [gamma-33P]-ATP by scintillation counting method relative to control
[6] = biological target: RAC-alpha serine/threonine-protein kinase (Homo sapiens) (UniProt P31749); assay: Inhibition of recombinant human PKBalpha at 1 uM using as CKRREILSRRPSYRK substrate incubated for 60 mins in presence of [gamma-33P]-ATP by scintillation counting method relative to control
Chain of RAC-alpha serine/threonine-protein kinase (Homo sapiens) (P31749 whole entry): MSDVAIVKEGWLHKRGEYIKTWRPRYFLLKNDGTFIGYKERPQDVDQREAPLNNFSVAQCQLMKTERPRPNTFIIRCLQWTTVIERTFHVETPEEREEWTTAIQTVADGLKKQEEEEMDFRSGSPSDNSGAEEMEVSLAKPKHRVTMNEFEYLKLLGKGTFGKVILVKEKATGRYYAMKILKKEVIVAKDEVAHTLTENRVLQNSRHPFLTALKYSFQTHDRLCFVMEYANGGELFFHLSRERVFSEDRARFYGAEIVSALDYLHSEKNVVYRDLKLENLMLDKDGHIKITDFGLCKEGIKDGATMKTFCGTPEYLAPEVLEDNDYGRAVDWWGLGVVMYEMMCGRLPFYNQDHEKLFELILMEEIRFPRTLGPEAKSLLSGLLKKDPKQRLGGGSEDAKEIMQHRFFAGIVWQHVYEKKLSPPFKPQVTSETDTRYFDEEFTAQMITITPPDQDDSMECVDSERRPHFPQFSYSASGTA

[7] = tested on: HUVEC; assay: Antiangiogenic activity against HUVEC cells assessed as reduction in tube formation at 20 to 40 nM incubated for 6 hrs by light microscopy; assay type: functional, cell-based; conditions: Homo sapiens
Procedure, shortened: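 HUVECs, 4×10⁴ cells/well, were seeded on Matrigel that had been solidified at 37°C for 30 min. Cells were treated with compound or vehicle at 37°C for 6 h. Three random fields were counted and photographed under a light microscope.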

[8] = tested on: MDA-MB-231; assay: Antiproliferative activity against human MDA-MB-231 cells assessed as reduction in cell viability measured after 72 hrs by CCK8 assay; assay type: functional, cell-based; conditions: MDA-MB-231, 72 h; procedure, shortened: as §2
[9] = biological target: 5'-AMP-activated protein kinase catalytic subunit alpha-2 (Homo sapiens) (UniProt P54646); assay: Inhibition of recombinant full length human AMPKalpha2 at 1 uM using AMARAASAAALAR as substrate incubated for 40 mins in presence of [gamma-33P]-ATP by scintillation counting method relative to control; procedure, shortened: as §1
Chain of 5'-AMP-activated protein kinase catalytic subunit alpha-2 (Homo sapiens) (P54646 whole entry, looked up): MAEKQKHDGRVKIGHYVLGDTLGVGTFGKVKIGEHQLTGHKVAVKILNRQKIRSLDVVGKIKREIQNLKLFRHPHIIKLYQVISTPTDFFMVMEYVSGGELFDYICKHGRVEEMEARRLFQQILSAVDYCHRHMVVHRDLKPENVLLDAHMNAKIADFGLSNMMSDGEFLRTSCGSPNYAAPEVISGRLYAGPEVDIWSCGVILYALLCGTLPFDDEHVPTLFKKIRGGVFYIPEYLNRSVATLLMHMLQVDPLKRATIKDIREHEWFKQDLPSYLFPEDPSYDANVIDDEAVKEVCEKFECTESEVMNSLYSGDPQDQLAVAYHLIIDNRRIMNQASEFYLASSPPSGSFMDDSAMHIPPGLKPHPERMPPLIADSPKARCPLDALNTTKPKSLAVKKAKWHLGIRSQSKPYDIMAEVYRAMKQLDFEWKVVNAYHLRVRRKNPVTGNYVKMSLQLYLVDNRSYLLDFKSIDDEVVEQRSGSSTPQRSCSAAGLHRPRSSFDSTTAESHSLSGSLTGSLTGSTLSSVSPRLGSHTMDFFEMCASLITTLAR

[10] = tested on: HUVEC; assay: Antiproliferative activity against HUVEC cells assessed as reduction in cell viability measured after 72 hrs by CCK8 assay; assay type: functional, cell-based; conditions: Homo sapiens; procedure, shortened: as §2
[11] = biological target: Ribosomal protein S6 kinase alpha-2 (Homo sapiens) (UniProt Q15349); assay: Inhibition of recombinant human full length RSK3 at 1 uM using KKKNRTLSVA as substrate incubated for 40 mins in presence of [gamma-33P]-ATP by scintillation counting method relative to control
[12] = biological target: Dual specificity mitogen-activated protein kinase kinase 7 (Homo sapiens) (UniProt O14733); assay: Inhibition of recombinant human MKK7beta (2 to end residues) at 1 uM using unactive JNK1a1 as substrate incubated for 40 mins in presence of [gamma-33P]-ATP by scintillation counting method relative to control
[13] = biological target: Tau-tubulin kinase 2 (Homo sapiens) (UniProt Q6IQ55); assay: Inhibition of recombinant human TTBK2 (1 to331 residues) at 1 uM using casein as substrate incubated for 40 mins in presence of [gamma-33P]-ATP by scintillation counting method relative to control
Procedure, shortened: (§4)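 Tested at a single 1 uM in an outsourced commercial kinase-profiling panel, read as percent inhibition. Each value is the mean of two independent experiments.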

[14] = biological target: Proto-oncogene tyrosine-protein kinase ROS (Homo sapiens) (UniProt P08922); assay: Inhibition of recombinant human ROS (1883 to end residues) at 1 uM using KKKSPGEYVNIEFG as substrate incubated for 40 mins in presence of [gamma-33P]-ATP by scintillation counting method relative to control
[15] = biological target: Ephrin type-A receptor 2 (Homo sapiens) (UniProt P29317); assay: Inhibition of recombinant human EPhA2 (596 to 900 residues) at 1 uM using poly(Glu, Tyr) 4:1as substrate incubated for 40 mins in presence of [gamma-33P]-ATP by scintillation counting method relative to control
[16] = Clearance in Sprague-Dawley rat at 10 mg/kg, po by HPLC-MS analysis; assay type: ADME, organism-based; conditions: in vivo; procedure, shortened: as §3
[17] = tested on: SiHa; assay: Antiproliferative activity against human SiHa cells assessed as reduction in cell viability measured after 72 hrs by CCK8 assay; assay type: functional, cell-based; procedure, shortened: as §2
[18] = tested on: SiHa; assay: Antitumor activity against human SiHa cells xenografted in NOD/SCID BALB/c mouse assessed as reduction in tumor weight at 10 to 40 mg/kg, po administered for 21 days; assay type: functional, organism-based
[19] = tested on: T47D; assay: Antiproliferative activity against human T47D cells assessed as reduction in cell viability measured after 72 hrs by CCK8 assay; assay type: functional, cell-based; procedure, shortened: as §2
[20] = biological target: Serine/threonine-protein kinase ATR (Homo sapiens) (UniProt Q13535); assay: Inhibition of recombinant human full length ATR at 1 uM using GST-cMyc-p53 as substrate incubated for 40 mins in presence of [gamma-33P]-ATP by scintillation counting method relative to control; procedure, shortened: as §4
Chain of Serine/threonine-protein kinase ATR (Homo sapiens) (Q13535 whole entry, looked up): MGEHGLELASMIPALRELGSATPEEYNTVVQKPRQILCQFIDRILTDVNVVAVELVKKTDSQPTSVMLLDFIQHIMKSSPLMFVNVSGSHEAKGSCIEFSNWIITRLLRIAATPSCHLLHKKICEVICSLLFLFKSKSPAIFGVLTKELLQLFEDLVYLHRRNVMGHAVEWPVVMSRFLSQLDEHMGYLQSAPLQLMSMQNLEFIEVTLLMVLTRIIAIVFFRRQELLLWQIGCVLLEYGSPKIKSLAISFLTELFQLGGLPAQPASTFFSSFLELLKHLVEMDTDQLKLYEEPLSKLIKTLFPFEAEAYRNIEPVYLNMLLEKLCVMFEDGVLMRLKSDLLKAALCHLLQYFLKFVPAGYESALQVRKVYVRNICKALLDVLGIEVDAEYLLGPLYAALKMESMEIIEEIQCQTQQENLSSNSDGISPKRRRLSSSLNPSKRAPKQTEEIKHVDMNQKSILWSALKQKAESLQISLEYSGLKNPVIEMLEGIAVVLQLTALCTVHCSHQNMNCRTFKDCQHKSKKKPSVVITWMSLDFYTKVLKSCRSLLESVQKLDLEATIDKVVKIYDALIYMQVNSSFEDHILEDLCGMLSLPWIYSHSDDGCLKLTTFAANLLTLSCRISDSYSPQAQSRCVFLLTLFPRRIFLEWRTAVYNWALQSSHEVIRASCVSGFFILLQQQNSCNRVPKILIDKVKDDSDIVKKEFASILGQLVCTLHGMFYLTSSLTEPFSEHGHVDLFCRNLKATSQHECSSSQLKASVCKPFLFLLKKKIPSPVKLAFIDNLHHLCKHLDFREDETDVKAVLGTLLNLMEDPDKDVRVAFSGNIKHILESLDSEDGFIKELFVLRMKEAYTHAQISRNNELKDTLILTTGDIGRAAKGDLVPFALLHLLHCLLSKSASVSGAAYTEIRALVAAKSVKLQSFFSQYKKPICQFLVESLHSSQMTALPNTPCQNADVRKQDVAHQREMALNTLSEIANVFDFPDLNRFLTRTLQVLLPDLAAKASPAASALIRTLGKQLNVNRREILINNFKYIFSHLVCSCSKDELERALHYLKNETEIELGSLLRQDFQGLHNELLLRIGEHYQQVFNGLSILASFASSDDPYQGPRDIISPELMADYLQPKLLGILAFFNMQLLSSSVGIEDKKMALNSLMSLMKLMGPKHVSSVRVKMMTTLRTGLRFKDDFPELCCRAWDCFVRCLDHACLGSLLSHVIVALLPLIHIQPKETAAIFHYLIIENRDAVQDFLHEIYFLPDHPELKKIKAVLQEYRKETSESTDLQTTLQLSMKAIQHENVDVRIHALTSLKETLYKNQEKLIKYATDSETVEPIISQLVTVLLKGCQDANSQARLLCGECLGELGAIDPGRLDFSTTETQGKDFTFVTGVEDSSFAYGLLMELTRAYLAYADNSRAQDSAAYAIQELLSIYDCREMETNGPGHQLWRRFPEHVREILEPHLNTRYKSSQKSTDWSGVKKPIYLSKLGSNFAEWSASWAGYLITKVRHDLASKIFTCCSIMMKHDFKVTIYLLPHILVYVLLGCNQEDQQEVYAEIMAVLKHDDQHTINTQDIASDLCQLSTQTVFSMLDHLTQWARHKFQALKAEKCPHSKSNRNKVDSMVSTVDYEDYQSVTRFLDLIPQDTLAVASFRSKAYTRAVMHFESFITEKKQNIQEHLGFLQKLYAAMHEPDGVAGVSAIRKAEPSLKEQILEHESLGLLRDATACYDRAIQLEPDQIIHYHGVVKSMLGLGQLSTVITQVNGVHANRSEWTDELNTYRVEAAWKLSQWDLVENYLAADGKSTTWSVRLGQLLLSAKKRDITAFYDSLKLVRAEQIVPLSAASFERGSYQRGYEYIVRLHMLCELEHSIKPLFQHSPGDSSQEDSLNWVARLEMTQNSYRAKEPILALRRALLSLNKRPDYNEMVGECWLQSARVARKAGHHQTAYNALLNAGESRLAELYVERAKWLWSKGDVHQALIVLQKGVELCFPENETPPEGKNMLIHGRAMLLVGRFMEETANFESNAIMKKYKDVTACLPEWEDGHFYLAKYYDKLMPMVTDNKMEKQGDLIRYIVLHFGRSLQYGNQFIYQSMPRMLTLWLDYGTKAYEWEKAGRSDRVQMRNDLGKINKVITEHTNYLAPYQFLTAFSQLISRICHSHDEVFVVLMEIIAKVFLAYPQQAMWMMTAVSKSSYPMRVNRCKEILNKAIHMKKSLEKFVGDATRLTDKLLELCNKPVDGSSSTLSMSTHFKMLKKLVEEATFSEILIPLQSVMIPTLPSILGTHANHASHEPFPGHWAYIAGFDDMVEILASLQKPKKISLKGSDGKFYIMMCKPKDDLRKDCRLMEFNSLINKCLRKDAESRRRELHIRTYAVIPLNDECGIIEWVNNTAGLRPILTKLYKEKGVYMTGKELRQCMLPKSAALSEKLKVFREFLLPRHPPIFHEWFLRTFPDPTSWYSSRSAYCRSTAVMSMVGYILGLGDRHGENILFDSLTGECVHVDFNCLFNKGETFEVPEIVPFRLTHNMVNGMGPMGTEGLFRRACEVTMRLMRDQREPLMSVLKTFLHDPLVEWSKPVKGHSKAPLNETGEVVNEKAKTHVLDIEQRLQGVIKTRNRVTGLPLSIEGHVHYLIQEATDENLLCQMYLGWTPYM

[21] = biological target: Vascular endothelial growth factor receptor 2 (Homo sapiens, UniProt P35968); assay: Inhibition of recombinant human VEGFR2 (790 to end residues) using myelin ba as substrate at 1 uM incubated for 40 mins by [gamma-33P]-ATP based radiometric assay relative to control; procedure, shortened: as §1
Chain of Vascular endothelial growth factor receptor 2 (P35968 whole entry): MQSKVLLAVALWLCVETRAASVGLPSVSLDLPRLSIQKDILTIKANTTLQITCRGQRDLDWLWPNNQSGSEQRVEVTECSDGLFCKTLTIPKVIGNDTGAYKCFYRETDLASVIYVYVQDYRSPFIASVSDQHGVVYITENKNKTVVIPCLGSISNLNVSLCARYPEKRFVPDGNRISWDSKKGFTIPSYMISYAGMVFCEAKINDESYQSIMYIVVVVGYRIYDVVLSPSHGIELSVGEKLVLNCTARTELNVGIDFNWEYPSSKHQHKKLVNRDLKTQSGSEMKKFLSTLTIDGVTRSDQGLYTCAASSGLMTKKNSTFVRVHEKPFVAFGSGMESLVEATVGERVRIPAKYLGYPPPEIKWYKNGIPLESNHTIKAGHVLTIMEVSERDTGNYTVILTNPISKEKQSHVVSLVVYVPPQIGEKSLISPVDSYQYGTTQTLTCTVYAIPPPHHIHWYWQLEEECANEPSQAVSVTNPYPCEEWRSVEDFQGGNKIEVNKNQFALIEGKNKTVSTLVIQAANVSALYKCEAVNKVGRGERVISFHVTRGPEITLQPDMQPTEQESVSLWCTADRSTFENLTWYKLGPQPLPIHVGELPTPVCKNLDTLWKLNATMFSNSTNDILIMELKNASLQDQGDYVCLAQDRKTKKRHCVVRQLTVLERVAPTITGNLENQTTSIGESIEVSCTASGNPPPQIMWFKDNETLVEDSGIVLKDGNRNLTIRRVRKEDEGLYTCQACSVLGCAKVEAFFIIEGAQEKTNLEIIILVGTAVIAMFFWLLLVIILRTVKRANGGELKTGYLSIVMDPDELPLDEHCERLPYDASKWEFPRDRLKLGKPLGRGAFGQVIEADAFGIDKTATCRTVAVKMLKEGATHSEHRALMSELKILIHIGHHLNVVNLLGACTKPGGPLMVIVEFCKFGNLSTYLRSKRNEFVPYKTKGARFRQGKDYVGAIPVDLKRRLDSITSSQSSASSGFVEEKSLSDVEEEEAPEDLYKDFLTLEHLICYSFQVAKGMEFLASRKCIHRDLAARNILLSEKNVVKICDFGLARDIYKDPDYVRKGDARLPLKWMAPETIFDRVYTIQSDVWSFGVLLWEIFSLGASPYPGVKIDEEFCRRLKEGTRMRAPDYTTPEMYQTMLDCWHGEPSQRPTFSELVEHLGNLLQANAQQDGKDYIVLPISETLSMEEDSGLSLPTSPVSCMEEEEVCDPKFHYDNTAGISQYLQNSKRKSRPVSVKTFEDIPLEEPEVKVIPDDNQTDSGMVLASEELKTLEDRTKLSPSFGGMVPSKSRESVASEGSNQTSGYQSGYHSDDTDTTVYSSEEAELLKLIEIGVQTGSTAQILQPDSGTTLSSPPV

[22] = tested on: PI3-kinase p110-alpha/p85-alpha (Homo sapiens), P27986+P42336 [H1047R]; assay: Inhibition of recombinant human full length PI3K p110alpha/p85alpha H1047R mutant at 1 uM using phosphatidylinositol 4,5-bisphosphate as substrate incubated for 40 mins in presence of [gamma-33P]-ATP by scintillation counting method relative to control; assay type: protein-complex assay
[23] = tested on: SiHa; assay: Antitumor activity against human SiHa cells xenografted in NOD/SCID BALB/c mouse assessed as reduction in Ki67 expression at 40 mg/kg, po measured after 21 days by hematoxylin and eosin staining based immunohistochemistry; assay type: functional, organism-based
Procedure, shortened: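 Female NOD/SCID Balb/c mice, 6–8 weeks old, received 2×10^6 SiHa cells subcutaneously in the right flank. Once tumors reached 100 mm³, mice were randomized, 5 per group, and gavaged once daily for 21 days. Formalin-fixed, paraffin-embedded tumor sections were stained with Ki67 or CD31 antibody (1:100, 4 °C overnight), then biotin secondary and ABC-peroxidase/DAB, with hematoxylin counterstain.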

Compound: Cc1ccc(NC(=O)C2(C(=O)Nc3ccc(Nc4ncc(F)c(-c5cc(F)c6nc(C)n(C(C)C)c6c5)n4)cc3)CC2)cc1
inhibition [1]: 5%
Vd [2]: 2 L/kg
IC50 [3]: 71.5 to 72 nM
AUC(0-t) [4]: 10000 ng·h/mL
inhibition [5]: 66%
inhibition [6]: 36%
inhibition [7]: Active
IC50 [8]: 38 nM
inhibition [9]: 77%
IC50 [10]: 36 nM
inhibition [11]: 26%
inhibition [12]: 13%
inhibition [13]: 0%
inhibition [14]: 58%
inhibition [15]: 61%
CL/F [16]: 33.3 mL/min/kg
IC50 [17]: 50 nM
inhibition [18]: Active
IC50 [19]: 16 to 16.4 nM
inhibition [20]: 0%
inhibition [21]: 95%
inhibition [22]: 7%

IC50 [3]: > 10000 nM
IC50 [8]: 5080 nM
IC50 [19]: 4790 nM
inhibition [21]: 101%
Compound: COc1cc2nccc(Oc3ccc(NC(=O)C4(C(=O)Nc5ccc(F)cc5)CC4)cc3)c2cc1OC [CABOZANTINIB]
inhibition [23]: Active
inhibition [7]: Active
IC50 [10]: 7670 nM
IC50 [17]: 7940 nM
